For 11 molecules, Activity, MIC99 and Ratio results are on record in ChEMBL document CHEMBL1154512, “PA-824 kills nonreplicating Mycobacterium tuberculosis by intracellular NO release” (2008).

In brackets after ≈: the same amount, converted by molar mass.

Experiment [1] deals with Mycobacterium tuberculosis. Put plainly: Mycobactericidal activity against Mycobacterium tuberculosis H37Rv assessed as minimum anaerobicidal concentration required for 1 log reduction in bacterial numbers after 1 week under hypoxic non replicating condition. Format: functional. In a few lines:
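Mtb adapted to hypoxia was exposed to compound for 1 week. MAC taken as the micromolar concentration giving a 1 log drop in bacterial numbers.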

Experiment [2] has as its system Mycobacterium tuberculosis. In words: Bactericidal activity against Mycobacterium tuberculosis H37Rv under aerobic condition by broth dilution method. The format is functional. In a few lines:
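MIC taken as the micromolar concentration inhibiting 99% of growth of an Mtb inoculum.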
On the technique in general: In broth dilution the organism is exposed to a series of concentrations in liquid medium.

For experiment [3], the target named is Deazaflavin-dependent nitroreductase (Mycobacterium tuberculosis) (UniProt P9WP15). In words: Ratio of Kcat to Km for Mycobacterium tuberculosis Rv3547 expressed in Escherichia coli co-transfected with maltose-binding fusion protein. The procedure, abridged:
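Ddn (Rv3547) expressed in E. coli as a maltose-binding protein fusion and purified on amylose resin. Activity followed as time- and enzyme-dependent reoxidation of reduced F420 (F420H2), with the nitroimidazole as substrate. Kinetic values given as kcat/Km (min–1 μM–1).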

Experiment [4] has the same target. In words: Binding affinity to Mycobacterium tuberculosis Rv3547 assessed as nitrous acid production by Griess method in presence of cofactor F420H2. In a few lines:
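Purified Ddn incubated with the nitroimidazole and F420H2. Reduction monitored as nitrite formation, read with Griess reagent.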

Sequence of Deazaflavin-dependent nitroreductase (Mycobacterium tuberculosis) (P9WP15 whole entry, the tested form may be a part): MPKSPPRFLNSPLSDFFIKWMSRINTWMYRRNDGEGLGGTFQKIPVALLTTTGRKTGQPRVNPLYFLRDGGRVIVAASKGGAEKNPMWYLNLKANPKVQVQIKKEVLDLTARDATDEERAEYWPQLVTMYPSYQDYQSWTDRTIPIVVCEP

In the case of `O=[N+]([O-])c1cn2c(n1)SC[C@@H](OCc1ccc(OC(F)(F)F)cc1)C2`, in experiment [1], the Activity is 25 µM. The MIC99 (usually the lowest concentration that inhibits either 99% of growth or 99% of the strains tested, depending on the study) in experiment [2] came out at 1.2 µM (≈ 0.45 µg/mL).

As to `O=[N+]([O-])c1cn2c(n1)OC[C@@H](NCc1ccc(OC(F)(F)F)cc1)C2`, the Activity in experiment [1] was determined as 8 µM. Moreover, in experiment [2], the MIC99 was 0.4 µM (≈ 0.143 µg/mL).

Turning to `O=[N+]([O-])c1cn2c(n1)OC[C@H](OCc1ccc(OC(F)(F)F)cc1)C2`, in experiment [1], the Activity was found to be 250 µM. The Ratio in experiment [3] turned out to be 0.016. The molecule also showed an MIC99 in experiment [2] of 110 µM (≈ 39.5 µg/mL).

For `O=[N+]([O-])c1cn2c(n1)OC[C@@H](NCCCc1ccc(OC(F)(F)F)cc1)C2`, in experiment [1], the Activity was determined as 3.1 µM. In experiment [2], the MIC99 is 0.08 µM (≈ 0.0309 µg/mL).

As to `O=[N+]([O-])c1cn2c(n1)NC[C@@H](OCc1ccc(OC(F)(F)F)cc1)C2`, the Activity in experiment [1] came out at 130 µM. Further, in experiment [2], the MIC99 was found to be 0.8 µM (≈ 0.287 µg/mL).

On to `O=[N+]([O-])c1cn2c(n1)OC[C@@H](NCc1ccc(OCc3ccc(OC(F)(F)F)cc3)cc1)C2`, for which the Activity in experiment [1] came out at 2.1 µM. In addition, in experiment [2], the MIC99 was 0.16 µM (≈ 0.0743 µg/mL).

As to `O=[N+]([O-])c1cn2c(n1)OC[C@@H](NCCCCc1ccc(OC(F)(F)F)cc1)C2`, the Activity in experiment [1] was 8.1 µM. This molecule registered an MIC99 in experiment [2] of 0.04 µM (≈ 0.016 µg/mL).

Consider `CCCCc1ccc(CN[C@@H]2COc3nc([N+](=O)[O-])cn3C2)cc1`, for which the Activity in experiment [1] was 75 µM. In experiment [2], this molecule had an MIC99 of 0.78 µM (≈ 0.258 µg/mL).

In the case of `O=CN1CC(OCc2ccc(OC(F)(F)F)cc2)Cn2cc([N+](=O)[O-])nc21` (single isomer, unassigned), the Activity in experiment [1] worked out at 31 µM. The MIC99 in experiment [2] was determined as 6.3 µM (≈ 2.43 µg/mL).

In the case of `O=[N+]([O-])c1cn2c(n1)OC[C@@H](NCCc1ccc(OC(F)(F)F)cc1)C2`, in experiment [1], the Activity turned out to be 2 µM. Further, the MIC99 in experiment [2] is 0.04 µM (≈ 0.0149 µg/mL).

As for `O=[N+]([O-])c1cn2c(n1)OC[C@@H](OCc1ccc(OC(F)(F)F)cc1)C2` [PRETOMANID], the Activity is 12 µM in experiment [1] and “Dose-dependent effect” in experiment [4]. For the same molecule, in experiment [3], the Ratio worked out at 0.145. Also, in experiment [2], the MIC99 amounted to 0.8 µM (≈ 0.287 µg/mL).
